# According to ChEMBL document CHEMBL1123471, “Dopamine receptor agonists: 3-allyl-6-chloro-2,3,4,5-tetrahydro- 1-(4-hydroxyphenyl)-1H-3-benzazepine-7,8-diol and a series of related 3-benzazepines” (J Med Chem, 1986):
# Counter-ions that a name gives are not always drawn.
# Key:
# Assay type in all cases: functional, organism-based; call rule not given here
# Rattus norvegicus = species: Rattus norvegicus; experiment: Concentration necessary to cause 50% increase in cAMP formation(by adenylate cyclase) relative to the maximum increase caused by the compound
# Summary of the method: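 Rat caudate homogenate (male Charles River rats, 225-300 g), made at 0 °C in 50 mM Tris-maleate pH 7.4 with 2 mM EGTA; incubated with test compound at increasing concentrations, 2 mM MgSO4, 5 mM aminophylline, and [14C]ATP (final 0.65 mM) for 3 min at 30 °C. [14C]cAMP isolated on alumina/Dowex columns and counted; quadruplicates; least-squares dose-response curves.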
# Oryctolagus cuniculus [1] = species: Oryctolagus cuniculus; experiment: Inhibition of the constrictor response to electrical stimulation in rabbit ear artery.
# Summary of the method: (§1)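 Isolated perfused rabbit ear artery in Krebs-Henseleit (95% O2/5% CO2, 35 °C, pH 7.4), stabilized ≥1 h. Sympathetic nerves field-stimulated every 4 min (0.7-ms pulses, 75 V, 10-15 Hz trains of 300-500 ms). Compound superfused at increasing concentrations, 4 min each. Read-out is the rise in perfusion pressure; IC50 from least-squares curves.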
# Oryctolagus cuniculus [2] = species: Oryctolagus cuniculus; experiment: Concentration necessary to inhibit 50% of the constrictor response to electrical stimulation in rabbit ear artery; I=Inactive; summary of the method: as §1
EC50 (Rattus norvegicus),EC50 (Oryctolagus cuniculus [1]),EC50 (Oryctolagus cuniculus [2]),SMILES
550 nM,1000 nM,–,CCCN1CCc2c(cc(O)c(O)c2Cl)C(c2ccc(O)cc2)C1 (stereo not given)
15 nM,122 nM,–,C=CCN1CCc2c(cc(O)c(O)c2Cl)C(c2ccc(O)cc2)C1 (stereo not given)
640 nM,2700 nM,–,C#CCN1CCc2c(cc(O)c(O)c2Cl)C(c2ccc(O)cc2)C1 (stereo not given)
> 10000 nM,3000 nM,–,C=CCN1CCc2c(cc(O)c(O)c2Cl)[C@H](c2ccc(O)cc2)C1
~10000 nM,90 nM,–,CN1CCc2c(cc(O)c(O)c2Cl)C(c2ccc(O)cc2)C1 (stereo not given)
–,10000 nM,–,C/C=C/CN1CCc2c(cc(O)c(O)c2Cl)C(c2ccc(O)cc2)C1 (stereo not given)
1000 nM,500 nM,–,OCCN1CCc2c(cc(O)c(O)c2Cl)C(c2ccc(O)cc2)C1 (stereo not given)
9 nM,84 nM,–,C=CCN1CCc2c(cc(O)c(O)c2Cl)[C@@H](c2ccc(O)cc2)C1

# Second part, the molecule before the results:
SMILES,EC50 (Rattus norvegicus),EC50 (Oryctolagus cuniculus [1]),EC50 (Oryctolagus cuniculus [2])
Oc1ccc(C2CN(C/C=C/c3ccccc3)CCc3c2cc(O)c(O)c3Cl)cc1 (stereo not given),–,–,Not Active
OCC(O)CN1CCc2c(cc(O)c(O)c2Cl)C(c2ccc(O)cc2)C1 (stereo not given),–,> 10000 nM,–
Oc1cc2c(cc1O)CCNCC2,–,12 nM,–
Oc1ccc(C2CNCCc3c2cc(O)c(O)c3Cl)cc1 (stereo not given) [FENOLDOPAM MESYLATE],57 nM,1000 nM,–
CCCCN(CCC)CCc1ccc(O)c(O)c1,–,48 nM,–
NCCc1ccc(O)c(O)c1 [DOPAMINE],–,38 nM,–
Oc1ccc(C2CN(CC3CC3)CCc3c2cc(O)c(O)c3Cl)cc1 (stereo not given),1100 nM,1700 nM,–
NC1CCc2cc(O)c(O)cc2C1 (stereo not given),–,17 nM,–
C=CCN1CCc2c(cc(O)c(O)c2Cl)C(c2cccc(O)c2)C1 (stereo not given),125 nM,760 nM,–
CN1CCc2cccc3c2[C@H]1Cc1ccc(O)c(O)c1-3 [APOMORPHINE],–,44 nM,–
CCCN(CCC)CCc1ccc(O)c(O)c1,–,60 nM,–
CCCN(CCC)CCc1ccc(O)c2c1CC(=O)N2 [SKF-89124A],–,2 nM,–
